In brackets after ≈: the same amount, converted by molar mass. Activity calls are given as the source filed them. No cut-off for these calls is given here.
Tested on: Mycobacterium tuberculosis
Assay: Antimycobacterial activity against multidrug resistant Mycobacterium tuberculosis
Format: functional
Summary of the method: (§1)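 MIC determined by agar dilution, following the NCCLS-recommended approach, in duplicate. Strains were M. tuberculosis H37Rv and a multidrug-resistant M. tuberculosis. Concentrations were tested up to 25 µg/mL.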

| Compound | MIC |
| --- | --- |
| COc1cc(/C=N/N=C(\S)Nc2ncc(C3CCC3)o2)ccc1O | 12.5 mg/L (≈ 36.1 µM) |
| C/C(=N\N=C(/S)Nc1ncc(C2CCC2)o1)c1ccccc1 | 3.12 mg/L (≈ 9.92 µM) |
| C/C(=N\N=C(/S)Nc1ncc(C2CCC2)o1)c1ccc(O)cc1 | 3.12 mg/L (≈ 9.44 µM) |
| O=[N+]([O-])c1cccc(/C=N/N=C(\S)Nc2ncc(C3CCC3)o2)c1 | 0.78 mg/L (≈ 2.26 µM) |
| Oc1ccccc1/C=N/N=C(\S)Nc1ncc(C2CCC2)o1 | 6.25 mg/L (≈ 19.8 µM) |
| CN(C)c1ccc(/C=N/N=C(\S)Nc2ncc(C3CCC3)o2)cc1 | 3.12 mg/L (≈ 9.08 µM) |
| C/C(=N\N=C(/S)Nc1ncc(C2CCC2)o1)c1ccc([N+](=O)[O-])cc1 | 0.2 mg/L (≈ 0.556 µM) |
| NNC(=O)c1ccncc1 [ISONIAZID] | 1.56 mg/L (≈ 11.4 µM) |
| S=C(N/N=C/c1ccc(Cl)cc1)Nc1ncc(C2CCC2)o1 | 1.56 mg/L (≈ 4.66 µM) |
| CC[C@@H](CO)NCCN[C@@H](CC)CO [ETHAMBUTOL] | 25 mg/L (≈ 122 µM) |
| COc1c(N2CCNC(C)C2)c(F)cc2c(=O)c(C(=O)O)cn(C3CC3)c12 (stereo unspecified) [GATIFLOXACIN] | 6.25 mg/L (≈ 16.6 µM) |
| Oc1[nH]c2ccc(F)cc2c1/N=N/C(S)=N/c1ncc(C2CCC2)o1 | 12.5 mg/L (≈ 34.8 µM) |
| S=C(NN=C(Cc1ccccc1)Cc1ccccc1)Nc1ncc(C2CCC2)o1 | 6.25 mg/L (≈ 15.4 µM) |
| COc1ccc(/C=N/N=C(\S)Nc2ncc(C3CCC3)o2)cc1 | 6.25 mg/L (≈ 18.9 µM) |
| CO[C@H]1/C=C/O[C@@]2(C)Oc3c(C)c(O)c4c(O)c(c(/C=N/N5CCN(C)CC5)c(O)c4c3C2=O)NC(=O)/C(C)=C\C=C\[C@H](C)[C@H](O)[C@@H](C)[C@@H](O)[C@@H](C)[C@H](OC(C)=O)[C@@H]1C [RIFAMPIN] | 3.12 mg/L (≈ 3.79 µM) |
| Oc1[nH]c2ccccc2c1/N=N/C(S)=N/c1ncc(C2CCC2)o1 | 25 mg/L (≈ 73.2 µM) |
| C/C(=N\N=C(/S)Nc1ncc(C2CCC2)o1)c1ccc(N)cc1 | 0.78 mg/L (≈ 2.37 µM) |
| Cc1ccc(/C=N/N=C(\S)Nc2ncc(C3CCC3)o2)cc1 | 3.12 mg/L (≈ 9.92 µM) |
| S=C(N/N=C(\c1ccccc1)c1ccc(Br)cc1)Nc1ncc(C2CCC2)o1 | 0.05 mg/L (≈ 0.11 µM) |
| C/C(=N\N=C(/S)Nc1ncc(C2CCC2)o1)c1ccc(C)cc1 | 0.78 mg/L (≈ 2.37 µM) |
| O=[N+]([O-])c1ccc(/C=N/N=C(\S)Nc2ncc(C3CCC3)o2)cc1 | 0.39 mg/L (≈ 1.13 µM) |
| S=C(NN=C(c1ccccc1)c1ccccc1)Nc1ncc(C2CCC2)o1 | 0.1 mg/L (≈ 0.266 µM) |
| O=[N+]([O-])c1ccccc1/C=N/N=C(\S)Nc1ncc(C2CCC2)o1 | 0.78 mg/L (≈ 2.26 µM) |
| C/C(=N\N=C(/S)Nc1ncc(C2CCC2)o1)c1ccccc1O | 3.12 mg/L (≈ 9.44 µM) |

Tested on: Vero
Assay: Selectivity index, IC50 for Vero cell line/ MIC for multidrug resistant Mycobacterium tuberculosis
Format: functional
Summary of the method: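 Vero cells were exposed to compound at 62.5 µg/mL for 72 h. Viability was read by MTT conversion to formazan. Selectivity index is the Vero IC50 divided by the agar-dilution MIC against the listed strain.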

| Compound | Selectivity index |
| --- | --- |
| S=C(NN=C(c1ccccc1)c1ccccc1)Nc1ncc(C2CCC2)o1 | >1250 |

Tested on: Mycobacterium tuberculosis
Assay: Antimycobacterial activity against multidrug resistant Mycobacterium tuberculosis at 25 ug/ml
Format: functional, organism-based
Summary of the method: as §1

| Compound | Activity |
| --- | --- |
| N/N=C(\S)Nc1ncc(C2CCC2)o1 | inactive |
